Data as given in ChEMBL document CHEMBL5252646, “Novel thienocycloalkylpyridazinones as useful scaffolds for acetylcholinesterase inhibition and serotonin 5-HT6 receptor interaction” (Bioorg Med Chem, 2023).
pIC50, pKi: −log10 of the molar value. Calls of active or inactive are those of the source. The calls are words filed in the database; no cut-off is given here.

Tests used:
[1] = biological target: T1, Acetylcholinesterase (Homo sapiens, UniProt P22303); test: Inhibition of human AChE using acetylthiocholine iodide as substrate preincubated with enzyme for 20 mins followed by substrate addition and measured for 5 mins by Ellman's spectrophotometric method
[2] = biological target: T2, 5-hydroxytryptamine receptor 7 (Homo sapiens, UniProt P34969); test: Displacement of [3H]SB269970 from human 5-HT7 receptor expressed in HEK cell membrane at 10 uM incubated for 60 mins by microplate beta scintillation counting analysis; type: cell membranes
How it was run: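 Membranes from HEK cells expressing human 5-HT7, 2 µg per well, with 2 nM [3H]-SB269970, 60 min at 37 °C. Buffer Tris-HCl 50 mM, 4 mM CaCl2, 1 mM ascorbic acid, 0.1 mM pargyline, pH 7.4. Nonspecific binding with 25 µM clozapine. Filtered, scintillation counted. Duplicates. Displacement as % at 10 µM.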

[3] = biological target: T3, Cholinesterase (Homo sapiens, UniProt P06276); test: Inhibition of human BChE using butyrylthiocholine iodide as substrate at 10 uM preincubated with enzyme for 20 mins followed by substrate addition and measured for 5 mins by Ellman's spectrophotometric method; conditions: time 25.0 min
[4] = biological target: T4, 5-hydroxytryptamine receptor 1A (Homo sapiens) (UniProt P08908); test: Displacement of [3H]-8-OH-DPAT from human 5-HT1A receptor expressed in HEK cell membrane at 10 uM incubated for 120 mins by microplate beta scintillation counting analysis; type: cell membranes
T4 sequence (whole entry): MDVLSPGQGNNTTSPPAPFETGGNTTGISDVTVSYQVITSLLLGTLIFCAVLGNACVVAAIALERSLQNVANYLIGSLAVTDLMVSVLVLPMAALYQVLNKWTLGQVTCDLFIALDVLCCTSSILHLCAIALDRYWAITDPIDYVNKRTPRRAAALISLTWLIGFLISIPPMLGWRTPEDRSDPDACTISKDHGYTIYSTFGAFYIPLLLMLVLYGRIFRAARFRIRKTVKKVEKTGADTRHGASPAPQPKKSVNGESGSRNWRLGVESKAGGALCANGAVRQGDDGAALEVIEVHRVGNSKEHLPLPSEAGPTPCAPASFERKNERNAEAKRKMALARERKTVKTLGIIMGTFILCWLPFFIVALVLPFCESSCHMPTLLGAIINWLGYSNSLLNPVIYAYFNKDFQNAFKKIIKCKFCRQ
How it was run: (§1)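 Membranes from HEK cells expressing human 5-HT1A, 10 µg per well, with 1 nM [3H]-8-OH-DPAT, 120 min at 37 °C. Buffer 50 mM Tris-HCl, 5 mM MgSO4, pH 7.4. Nonspecific binding with 10 µM 5-HT. Filtered on PEI-treated GF/C and washed, then scintillation counted. Duplicates.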

[5] = biological target: T5, 5-hydroxytryptamine receptor 6 (Homo sapiens, UniProt P50406); test: Displacement of [3H]-LSD from human 5-HT6 receptor expressed in HEK cell membrane at 10 uM incubated for 60 mins by microplate beta scintillation counting analysis; type: cell membranes
How it was run: (§2)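 Membranes from HEK cells expressing human 5-HT6, 5 µg per well, with 2 nM [3H]-LSD, 60 min at 37 °C. Buffer 50 mM Tris-HCl, 10 mM MgCl2, 0.5 mM EDTA, pH 7.4. Nonspecific binding with 100 µM 5-HT. Filtered on GF/C, scintillation counted.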

[6] = biological target: T3, Cholinesterase; test: Inhibition of human BChE using butyrylthiocholine iodide as substrate preincubated with enzyme for 20 mins followed by substrate addition and measured for 5 mins by Ellman's spectrophotometric method
[7] = biological target: T6, 5-hydroxytryptamine receptor 4 (Homo sapiens, UniProt Q13639); test: Antagonist activity at 5-HT4 receptor in human HeLa cells assessed as inhibition of intracellular calcium mobilization at 10 uM incubated for 2 hrs by FLIPR assay; type: cell-based
How it was run: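 HeLa cells stably expressing human 5-HT4, 20,000 per well, seeded the day before. Medium replaced with DMEM plus Calcium 6 dye, 2 h at 37 °C, then compounds and standard added. Intracellular calcium read by fluorescence (ex 480, em 540 nm) every second after a baseline. Duplicates.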

[8] = biological target: T5, 5-hydroxytryptamine receptor 6; test: Displacement of [3H]-LSD from human 5-HT6 receptor expressed in HEK cell membrane incubated for 60 mins by microplate beta scintillation counting analysis; type: cell membranes; how it was run: as §2
[9] = biological target: T7, 5-hydroxytryptamine receptor 1A (Homo sapiens, UniProt P08908); test: Displacement of [3H]-8-OH-DPAT from human 5-HT1A receptor expressed in HEK cell membrane incubated for 120 mins by microplate beta scintillation counting analysis; type: cell membranes; how it was run: as §1
T7 sequence (P08908 whole entry): T4 sequence (whole entry)

[10] = biological target: T2, 5-hydroxytryptamine receptor 7; test: Displacement of [3H]SB269970 from human 5-HT7 receptor expressed in HEK cell membrane incubated for 60 mins by microplate beta scintillation counting analysis; type: cell membranes
[11] = biological target: T1, Acetylcholinesterase; test: Competitive inhibition of human AChE using acetylthiocholine iodide as substrate preincubated with enzyme for 20 mins followed by varing concentrations of substrate addition and measured for 5 mins by Lineweaver-Burk plot analysis
How it was run: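 Human AChE, Ellman spectrophotometric method in 96-well format, run in triplicate. Kinetics: six acetylthiocholine concentrations (0.033 to 0.2 mM) crossed with four inhibitor concentrations (0–300 nM). Analysed by the Michaelis-Menten approach; kinetic parameters from nonlinear regression.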

[12] = biological target: T6, 5-hydroxytryptamine receptor 4; test: Antagonist activity at 5-HT4 receptor in human HeLa cells assessed as inhibition of intracellular calcium mobilization incubated for 2 hrs by FLIPR assay; type: cell-based
How it was run: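 HeLa cells stably expressing human 5-HT4, seeded the day before at 20,000 cells/well. Medium replaced with DMEM plus Calcium 6 dye, then 2 h at 37 °C. Compounds and standard added afterwards. Fluorescence from intracellular calcium mobilization (ex 480 nm, em 540 nm) recorded every second after a baseline was set. Run in duplicate.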

T2 sequence (P34969 whole entry): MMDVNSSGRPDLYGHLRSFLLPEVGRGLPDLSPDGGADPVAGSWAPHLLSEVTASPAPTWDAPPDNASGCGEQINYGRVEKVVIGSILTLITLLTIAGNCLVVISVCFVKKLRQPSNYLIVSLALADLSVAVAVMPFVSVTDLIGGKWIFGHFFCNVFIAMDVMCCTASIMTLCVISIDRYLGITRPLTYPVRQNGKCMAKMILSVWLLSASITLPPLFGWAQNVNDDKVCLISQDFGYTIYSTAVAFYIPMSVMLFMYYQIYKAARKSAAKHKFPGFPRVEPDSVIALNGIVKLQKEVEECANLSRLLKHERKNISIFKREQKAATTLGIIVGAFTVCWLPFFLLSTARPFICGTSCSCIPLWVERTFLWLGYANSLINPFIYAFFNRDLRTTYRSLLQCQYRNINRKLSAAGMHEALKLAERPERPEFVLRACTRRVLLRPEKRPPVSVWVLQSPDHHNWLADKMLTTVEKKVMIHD
T3 sequence (P06276 whole entry): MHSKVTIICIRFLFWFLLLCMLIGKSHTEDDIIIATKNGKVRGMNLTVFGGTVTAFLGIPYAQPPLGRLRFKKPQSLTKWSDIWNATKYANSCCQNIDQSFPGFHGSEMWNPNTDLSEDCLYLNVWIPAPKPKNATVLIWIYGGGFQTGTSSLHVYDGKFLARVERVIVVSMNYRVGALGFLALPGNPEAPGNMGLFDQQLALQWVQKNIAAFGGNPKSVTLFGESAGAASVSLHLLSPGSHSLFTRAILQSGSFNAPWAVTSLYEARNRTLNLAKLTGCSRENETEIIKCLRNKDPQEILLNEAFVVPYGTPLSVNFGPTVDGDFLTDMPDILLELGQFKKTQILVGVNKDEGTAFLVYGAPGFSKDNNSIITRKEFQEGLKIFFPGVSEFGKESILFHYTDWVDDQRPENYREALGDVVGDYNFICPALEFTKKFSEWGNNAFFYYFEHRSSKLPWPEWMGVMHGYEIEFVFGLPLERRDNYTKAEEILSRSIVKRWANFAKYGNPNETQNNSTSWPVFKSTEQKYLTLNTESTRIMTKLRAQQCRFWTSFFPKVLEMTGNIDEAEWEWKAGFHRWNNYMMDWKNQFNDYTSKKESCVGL
T1 sequence (P22303 whole entry): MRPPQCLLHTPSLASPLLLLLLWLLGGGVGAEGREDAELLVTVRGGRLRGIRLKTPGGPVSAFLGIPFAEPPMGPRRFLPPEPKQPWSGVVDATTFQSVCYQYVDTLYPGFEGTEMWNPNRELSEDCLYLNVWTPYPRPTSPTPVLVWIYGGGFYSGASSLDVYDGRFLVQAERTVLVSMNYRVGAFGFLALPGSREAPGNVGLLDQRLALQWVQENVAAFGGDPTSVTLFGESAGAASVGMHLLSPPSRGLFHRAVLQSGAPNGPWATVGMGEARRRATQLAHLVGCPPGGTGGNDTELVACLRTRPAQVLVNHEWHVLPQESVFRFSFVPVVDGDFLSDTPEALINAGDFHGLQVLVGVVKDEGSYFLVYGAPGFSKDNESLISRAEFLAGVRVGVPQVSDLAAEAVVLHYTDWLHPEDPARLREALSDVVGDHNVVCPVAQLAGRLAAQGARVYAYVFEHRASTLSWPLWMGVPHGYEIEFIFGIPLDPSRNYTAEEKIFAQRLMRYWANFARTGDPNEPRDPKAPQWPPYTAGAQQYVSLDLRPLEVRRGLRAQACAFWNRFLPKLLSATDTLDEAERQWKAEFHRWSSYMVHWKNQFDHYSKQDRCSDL
T5 sequence (P50406 whole entry): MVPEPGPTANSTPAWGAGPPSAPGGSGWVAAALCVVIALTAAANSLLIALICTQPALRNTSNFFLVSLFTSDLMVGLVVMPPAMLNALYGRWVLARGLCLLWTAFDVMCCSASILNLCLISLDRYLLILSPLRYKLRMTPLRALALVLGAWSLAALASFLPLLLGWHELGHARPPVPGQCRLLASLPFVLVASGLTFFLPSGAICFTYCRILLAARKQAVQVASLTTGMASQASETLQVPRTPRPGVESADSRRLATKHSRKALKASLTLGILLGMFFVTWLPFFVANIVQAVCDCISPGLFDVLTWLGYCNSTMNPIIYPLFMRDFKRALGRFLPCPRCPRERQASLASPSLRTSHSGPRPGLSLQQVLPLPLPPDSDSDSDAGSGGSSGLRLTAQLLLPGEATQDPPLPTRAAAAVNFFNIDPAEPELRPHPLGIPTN
T6 sequence (Q13639 whole entry): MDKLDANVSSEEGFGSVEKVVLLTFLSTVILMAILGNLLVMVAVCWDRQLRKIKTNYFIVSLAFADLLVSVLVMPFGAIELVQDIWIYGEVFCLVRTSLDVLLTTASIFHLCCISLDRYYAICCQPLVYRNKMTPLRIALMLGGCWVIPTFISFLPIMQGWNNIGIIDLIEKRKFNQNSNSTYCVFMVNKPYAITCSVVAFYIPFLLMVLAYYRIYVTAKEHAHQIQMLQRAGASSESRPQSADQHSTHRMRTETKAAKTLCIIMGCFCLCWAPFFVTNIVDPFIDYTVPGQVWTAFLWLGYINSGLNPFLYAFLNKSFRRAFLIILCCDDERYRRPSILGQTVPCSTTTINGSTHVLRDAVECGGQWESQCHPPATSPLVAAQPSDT

SMILES	pIC50 [1]	inhibition [2]	inhibition [3]	inhibition [4]	inhibition [5]	pIC50 [6]	inhibition [7]	pKi [8]	pKi [9]	pKi [10]	pKi [11]	inhibition ([2]; filed as antagonist)	pKi [12]
CN(C)CCCCN1N=C2c3sccc3CCC2CC1=O (centres undefined)	5.20	24%	inactive	37%	36%	–	–	–	–	–	–	–	–
O=C1CC2CCc3ccsc3C2=NN1CN1CCN(Cc2ccccc2)CC1 (centres undefined)	4.87	23%	–	24%	28%	5.25	–	–	–	–	–	–	–
O=C1CC2CCc3ccsc3C2=NN1CCCCCCN1CCN(Cc2cccc3c2ccn3S(=O)(=O)c2ccccc2)CC1 (centres undefined)	5.01	33%	–	23%	–	–	12%	6.99	–	–	–	–	–
CCN(CC)CCCCN1N=C2c3sccc3CCC2CC1=O (centres undefined)	5.53	10%	inactive	–	27%	–	–	–	5.06	–	–	–	–
O=C1CC2CCc3ccsc3C2=NN1CCCCN1CCN(Cc2cccc3c2ccn3S(=O)(=O)c2ccccc2)CC1 (centres undefined)	5.12	–	–	–	–	–	inactive	6.63	5.55	5.70	–	–	–
O=C1CC2CCc3ccsc3C2=NN1CCCCN1CCCC1 (centres undefined)	5.94	16%	14%	–	33%	–	–	–	5.45	–	–	–	–
O=C1CC2Cc3ccsc3C2=NN1CCCCCN1CCN(Cc2cccc3c2ccn3S(=O)(=O)c2ccccc2)CC1 (centres undefined)	5.16	–	–	–	–	–	inactive	8.08	5.45	5.74	–	–	–
O=C1CC2CCc3ccsc3C2=NN1CCCCN1CCN(Cc2ccccc2)CC1 (centres undefined)	6.12	–	45%	–	–	–	–	5.48	6.30	6.00	–	–	–
O=C1CC2CCc3sccc3C2=NN1CCCCN1CCN(Cc2ccccc2)CC1 (centres undefined)	6.07	–	–	–	–	5.48	–	–	–	–	–	–	–
O=C1CC2Cc3ccsc3C2=NN1CCCCN1CCN(Cc2ccccc2)CC1 (centres undefined)	6.27	–	11%	–	–	–	–	5.40	6.21	6.00	–	–	–
O=C1CC2CCc3ccsc3C2=NN1CCCCCN1CCN(Cc2cccc3c2ccn3S(=O)(=O)c2ccccc2)CC1 (centres undefined)	5.35	–	–	35%	–	–	inactive	7.20	–	5.77	–	–	–
O=C1CC2Cc3ccsc3C2=NN1CCCCCCN1CCN(Cc2cccc3c2ccn3S(=O)(=O)c2ccccc2)CC1 (centres undefined)	5.04	39%	–	–	–	–	inactive	7.17	5.29	–	–	–	–
O=C1CC2Cc3ccsc3C2=NN1CCCCCCCN1CCN(Cc2cccc3c2ccn3S(=O)(=O)c2ccccc2)CC1 (centres undefined)	5.14	–	–	–	–	–	inactive	7.10	5.18	5.42	–	–	–
O=C1CC2CCCc3ccsc3C2=NN1CCCCN1CCN(Cc2ccccc2)CC1 (centres undefined)	5.91	–	–	–	–	5.38	–	5.84	6.38	6.01	–	–	–
O=C1CC2Cc3ccsc3C2=NN1CCCCN1CCN(Cc2cccc3c2ccn3S(=O)(=O)c2ccccc2)CC1 (centres undefined)	5.45	–	–	–	–	–	26%	6.71	5.34	5.70	–	–	–
O=C1CC2CCc3ccsc3C2=NN1CCCCN1CCCCC1 (centres undefined)	5.68	18%	9%	–	30%	–	–	–	5.37	–	–	–	–
O=C1CC2CCc3ccsc3C2=NN1CCN1CCN(Cc2ccccc2)CC1 (centres undefined)	6.77	26%	–	–	–	5.29	–	5.78	5.96	–	6.91	–	–
O=C1CC2CCc3ccsc3C2=NN1CCCCCCCN1CCN(Cc2cccc3c2ccn3S(=O)(=O)c2ccccc2)CC1 (centres undefined)	5.34	–	–	33%	–	–	16%	7.06	–	–	–	43%	–
O=C1CC2CCc3ccsc3C2=NN1Cc1ccc(CN2CCN(Cc3ccccc3)CC2)cc1 (centres undefined)	5.44	–	–	–	–	5.01	–	5.90	6.10	5.68	–	–	–
Cn1cc(C(=O)OCC2CCN(CCNS(C)(=O)=O)CC2)c2ccccc21	–	–	–	–	–	–	–	–	–	–	–	–	8.85
